Results reported in ChEMBL document CHEMBL1142088, “Cumulative effects of several nonenzymatic mechanisms on the resistance of Pseudomonas aeruginosa to aminoglycosides” (2007).
≈ marks a conversion by molar mass, not a printed value.

Tests used:
Type in all cases: functional
Pseudomonas aeruginosa [1] = assay: Antibacterial activity against Pseudomonas aeruginosa FE57GZ with inactivated rplY, nuoG and mexZ genes […]
Pseudomonas aeruginosa [2] = assay: Antibacterial activity against Pseudomonas aeruginosa FE57U with inactivated rplY and galU genes by microdilution method
Pseudomonas aeruginosa [3] = assay: Antibacterial activity against Pseudomonas aeruginosa FE53 with inactivated mexZ gene by microdilution method
Pseudomonas aeruginosa [4] = assay: Antibacterial activity against Pseudomonas aeruginosa FE57 with inactivated rplY gene by microdilution method
Pseudomonas aeruginosa [5] = assay: Antibacterial activity against Pseudomonas aeruginosa FE53G with inactivated mexZ and nuoG genes by microdilution method
Pseudomonas aeruginosa [6] = assay: Antibacterial activity against Pseudomonas aeruginosa FE53U with inactivated mexZ and galU genes by microdilution method
Pseudomonas aeruginosa [7] = assay: Antibacterial activity against Pseudomonas aeruginosa FE57GUZ with inactivated rplY, nuoG, galU and mexZ genes […]
Pseudomonas aeruginosa [8] = assay: Antibacterial activity against Pseudomonas aeruginosa PAO1 by microdilution method
Pseudomonas aeruginosa [9] = assay: Antibacterial activity against Pseudomonas aeruginosa FE10 with inactivated nuoG gene by microdilution method
Pseudomonas aeruginosa [10] = assay: Antibacterial activity against Pseudomonas aeruginosa FE10U with inactivated nuoG and galU genes by microdilution method
Pseudomonas aeruginosa [11] = assay: Antibacterial activity against Pseudomonas aeruginosa FE57UZ with inactivated rplY, galU and mexZ genes […]
Pseudomonas aeruginosa [12] = assay: Antibacterial activity against Pseudomonas aeruginosa FE49 with inactivated galU gene by microdilution method
Pseudomonas aeruginosa [13] = assay: Antibacterial activity against Pseudomonas aeruginosa FE53GU with inactivated mexZ, nuoG and galU genes by […]
Pseudomonas aeruginosa [14] = assay: Antibacterial activity against Pseudomonas aeruginosa FE57Z with inactivated rplY and mexZ genes by microdilution method
Pseudomonas aeruginosa [15] = assay: Antibacterial activity against Pseudomonas aeruginosa FE57G with inactivated rplY and nuoG genes by microdilution method
Pseudomonas aeruginosa [16] = assay: Antibacterial activity against Pseudomonas aeruginosa FE57GU with inactivated rplY, nuoG and galU genes by […]
Pseudomonas aeruginosa [17] = assay: Antibacterial activity against Pseudomonas aeruginosa KJ7106 with inactivated PA5471 gene by microdilution method
Pseudomonas aeruginosa [18] = assay: Antibacterial activity against Pseudomonas aeruginosa FE57 containing inactivated rplY gene with pARAL25 by microdilution method
Summary of the method: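 MIC for the rplY mutant carrying plasmid-borne rplY under the arabinose-inducible pBAD promoter. Cells grown with 150 μg/ml ticarcillin to keep the plasmid and 0.2% arabinose. Serial twofold dilution with about 10^4 bacteria per spot at 37°C.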

Pseudomonas aeruginosa [19] = assay: Antibacterial activity against Pseudomonas aeruginosa FE63 containing inactivated rplY and PA5471 genes by microdilution method
Pseudomonas aeruginosa [20] = assay: Antibacterial activity against Pseudomonas aeruginosa FE60 containing inactivated mexXY gene by microdilution method
Pseudomonas aeruginosa [21] = assay: Antibacterial activity against Pseudomonas aeruginosa FE64 containing inactivated rplY and mexXY genes by microdilution method

| Compound | MIC (Pseudomonas aeruginosa [1]) [µg/mL] | MIC (Pseudomonas aeruginosa [2]) [µg/mL] | MIC (Pseudomonas aeruginosa [3]) [µg/mL] | MIC (Pseudomonas aeruginosa [4]) [µg/mL] | MIC (Pseudomonas aeruginosa [5]) [µg/mL] | MIC (Pseudomonas aeruginosa [6]) [µg/mL] | MIC (Pseudomonas aeruginosa [7]) [µg/mL] | MIC (Pseudomonas aeruginosa [8]) [µg/mL] | MIC (Pseudomonas aeruginosa [9]) [µg/mL] | MIC (Pseudomonas aeruginosa [10]) [µg/mL] | MIC (Pseudomonas aeruginosa [11]) [µg/mL] | MIC (Pseudomonas aeruginosa [12]) [µg/mL] | MIC (Pseudomonas aeruginosa [13]) [µg/mL] | MIC (Pseudomonas aeruginosa [14]) [µg/mL] | MIC (Pseudomonas aeruginosa [15]) [µg/mL] | MIC (Pseudomonas aeruginosa [16]) [µg/mL] | MIC (Pseudomonas aeruginosa [17]) [µg/mL] | MIC (Pseudomonas aeruginosa [19]) [µg/mL] | MIC (Pseudomonas aeruginosa [20]) [µg/mL] | MIC (Pseudomonas aeruginosa [21]) [µg/mL] | further results |
| --- | --- | --- | --- | --- | --- | --- | --- | --- | --- | --- | --- | --- | --- | --- | --- | --- | --- | --- | --- | --- | --- |
| NC[C@H]1O[C@H](O[C@H]2[C@H](O)[C@@H](O[C@H]3O[C@H](CO)[C@@H](O)[C@H](N)[C@H]3O)[C@H](N)C[C@@H]2N)[C@H](O)[C@@H](O)[C@@H]1O [KANAMYCIN] | 1020 (≈ 2110 µM) | 256 (≈ 528 µM) | 128 (≈ 264 µM) | 256 (≈ 528 µM) | 256 (≈ 528 µM) | 256 (≈ 528 µM) | 1020 (≈ 2110 µM) | 64 (≈ 132 µM) | 256 (≈ 528 µM) | 256 (≈ 528 µM) | 512 (≈ 1060 µM) | 128 (≈ 264 µM) | 512 (≈ 1060 µM) | 256 (≈ 528 µM) | 512 (≈ 1060 µM) | 512 (≈ 1060 µM) |  |  |  |  |  |
| NCC[C@H](O)C(=O)N[C@@H]1C[C@H](N)[C@@H](O[C@H]2O[C@H](CN)[C@@H](O)[C@H](O)[C@H]2O)[C@H](O)[C@H]1O[C@H]1O[C@H](CO)[C@@H](O)[C@H](N)[C@H]1O [AMIKACIN] | 32 (≈ 54.6 µM) | 16 (≈ 27.3 µM) | 8 (≈ 13.7 µM) | 8 (≈ 13.7 µM) | 16 (≈ 27.3 µM) | 16 (≈ 27.3 µM) | 64 (≈ 109 µM) | 4 (≈ 6.83 µM) | 8 (≈ 13.7 µM) | 8 (≈ 13.7 µM) | 32 (≈ 54.6 µM) | 8 (≈ 13.7 µM) | 32 (≈ 54.6 µM) | 16 (≈ 27.3 µM) | 32 (≈ 54.6 µM) | 32 (≈ 54.6 µM) | 1 (≈ 1.71 µM) | 2 (≈ 3.42 µM) | 1 (≈ 1.71 µM) | 2 (≈ 3.42 µM) | MIC (Pseudomonas aeruginosa [18]): 4 µg/mL (≈ 6.83 µM) |
| CO/N=C(\C(=O)N[C@@H]1C(=O)N2C(C(=O)[O-])=C(C[N+]3(C)CCCC3)CS[C@H]12)c1csc(N)n1 [CEFEPIME] | 16 (≈ 33.3 µM) | 4 (≈ 8.32 µM) | 16 (≈ 33.3 µM) | 4 (≈ 8.32 µM) | 16 (≈ 33.3 µM) | 16 (≈ 33.3 µM) | 16 (≈ 33.3 µM) | 4 (≈ 8.32 µM) | 4 (≈ 8.32 µM) | 4 (≈ 8.32 µM) | 16 (≈ 33.3 µM) | 4 (≈ 8.32 µM) | 16 (≈ 33.3 µM) | 16 (≈ 33.3 µM) | 4 (≈ 8.32 µM) | 8 (≈ 16.6 µM) | 4 (≈ 8.32 µM) | 2 (≈ 4.16 µM) | 4 (≈ 8.32 µM) | 2 (≈ 4.16 µM) |  |
| GENTAMICIN |  | 8 | 4 | 2 | 8 | 8 |  | 1 | 2 | 4 |  | 2 |  | 8 | 8 |  | 0.125 | 0.25 | 0.125 | 0.25 | MIC (Pseudomonas aeruginosa [18]): 1 µg/mL |
| NC[C@H]1O[C@H](O[C@H]2[C@H](O)[C@@H](O[C@H]3O[C@H](CO)[C@@H](O)[C@H](N)[C@H]3O)[C@H](N)C[C@@H]2N)[C@H](N)C[C@@H]1O [TOBRAMYCIN] | 4 (≈ 8.56 µM) | 2 (≈ 4.28 µM) | 1 (≈ 2.14 µM) | 1 (≈ 2.14 µM) | 2 (≈ 4.28 µM) | 2 (≈ 4.28 µM) | 8 (≈ 17.1 µM) | 0.5 (≈ 1.07 µM) | 1 (≈ 2.14 µM) | 2 (≈ 4.28 µM) | 4 (≈ 8.56 µM) | 1 (≈ 2.14 µM) | 4 (≈ 8.56 µM) | 2 (≈ 4.28 µM) | 2 (≈ 4.28 µM) | 4 (≈ 8.56 µM) | 0.25 (≈ 0.535 µM) | 0.5 (≈ 1.07 µM) | 0.25 (≈ 0.535 µM) | 0.5 (≈ 1.07 µM) | MIC (Pseudomonas aeruginosa [18]): 0.25 µg/mL (≈ 0.535 µM) |
| O=C(O)c1cn(C2CC2)c2cc(N3CCNCC3)c(F)cc2c1=O [CIPROFLOXACIN] | 1 (≈ 3.02 µM) |  | 1 (≈ 3.02 µM) |  | 1 (≈ 3.02 µM) |  | 1 (≈ 3.02 µM) |  |  |  | 1 (≈ 3.02 µM) |  | 1 (≈ 3.02 µM) | 1 (≈ 3.02 µM) |  |  |  |  |  |  |  |
| CCN[C@@H]1C[C@H](N)[C@@H](O[C@H]2OC(CN)=CC[C@H]2N)[C@H](O)[C@H]1O[C@H]1OC[C@](C)(O)[C@H](NC)[C@H]1O [NETILMICIN] | 128 (≈ 269 µM) | 16 (≈ 33.6 µM) | 8 (≈ 16.8 µM) | 8 (≈ 16.8 µM) | 16 (≈ 33.6 µM) | 16 (≈ 33.6 µM) | 256 (≈ 538 µM) | 4 (≈ 8.41 µM) | 8 (≈ 16.8 µM) | 8 (≈ 16.8 µM) | 64 (≈ 135 µM) | 8 (≈ 16.8 µM) | 64 (≈ 135 µM) | 16 (≈ 33.6 µM) | 16 (≈ 33.6 µM) | 64 (≈ 135 µM) |  |  |  |  |  |
